The results in this text go back to ChEMBL document CHEMBL3856186, “Partial Activation and Inhibition of TRPV1 Channels by Evodiamine and Rutaecarpine, Two Major Components of the Fruits of Evodia rutaecarpa” (J Nat Prod, 2016).

Activity calls are given as the source filed them. The calls are words filed in the database; no cut-off is given here.

What all share (assay type): cell-based
Experiment [1] deals with Transient receptor potential cation channel subfamily V member 1 (Rattus norvegicus) (UniProt O35433). The experiment can be described thus: Partial antagonist activity at rat TRPV1 expressed in HEK293 cells assessed as effect on capsaicin-induced inward current at 1 uM by whole-cell patch clamp method (reference value: -431 +/- 43.1 pA/pF). The method, boiled down:
(§1)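 HEK293 cells transiently expressing rat TRPV1 (EGFP cotransfected) were patched in whole-cell mode 1 day post-transfection. Cells were held at −60 mV in Ca2+-containing standard bath (pH 7.4) at ~25 °C. Capsaicin-evoked peak current amplitude was quantified. Sigmoidal curve fitting gave EC50 or IC50 values.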
Background: Patch clamp records ionic current or voltage across a cell membrane.

Experiment [2] has the same target. The experiment can be described thus: Partial antagonist activity at rat TRPV1 expressed in HEK293 cells assessed as effect on capsaicin-induced inward current at 1 uM by whole-cell patch clamp method (reference value: -327.4 +/- 52.3 pA/pF). The method, boiled down: as §1
For experiment [3] the target is unchanged. The experiment can be described thus: Partial antagonist activity at rat TRPV1 expressed in HEK293 cells assessed as effect on capsaicin-induced inward current at 1 uM by whole-cell patch clamp method (reference value: -151.2 +/- 33 pA/pF). Summed up:
as §1

Experiment [4] shares this target. The experiment can be described thus: Partial antagonist activity at rat TRPV1 expressed in HEK293 cells assessed as effect on capsaicin-induced inward current at 1 uM by whole-cell patch clamp method (reference value: -7 +/- 2.6 pA/pF). Summed up:
as §1

Experiment [5] has the same target. The experiment can be described thus: Partial antagonist activity at rat TRPV1 expressed in HEK293 cells assessed as effect on capsaicin-induced inward current at 10 uM by whole-cell patch clamp method. The method, boiled down:
as §1

For experiment [6] the target is unchanged. The experiment can be described thus: Partial antagonist activity at rat TRPV1 expressed in HEK293 cells assessed as effect on capsaicin-induced inward current at 10 uM by whole-cell patch clamp method (reference value: -[…] +/- […] pA/pF).
Experiment [7] has the same target. The experiment can be described thus: Partial antagonist activity at rat TRPV1 expressed in HEK293 cells assessed as effect on capsaicin-induced inward current at 10 uM by whole-cell patch clamp method (reference value: -480.7 +/- 96.9 pA/pF). The method, boiled down:
as §1

Experiment [8] shares this target. The experiment can be described thus: Partial antagonist activity at rat TRPV1 expressed in HEK293 cells assessed as effect on capsaicin-induced inward current at 10 uM by whole-cell patch clamp method (reference value: -431 +/- 43.1 pA/pF). Summed up:
as §1

Experiment [9] shares this target. The experiment can be described thus: Partial antagonist activity at rat TRPV1 expressed in HEK293 cells assessed as effect on capsaicin-induced inward current at 10 uM by whole-cell patch clamp method (reference value: -327.4 +/- 52.3 pA/pF). The method, boiled down: as §1
Experiment [10] has the same target. The experiment can be described thus: Partial antagonist activity at rat TRPV1 expressed in HEK293 cells assessed as effect on capsaicin-induced inward current at 10 uM by whole-cell patch clamp method (reference value: -151.2 +/- 33 pA/pF). The method, boiled down: as §1
The target is the same in experiment [11]. The experiment can be described thus: Partial antagonist activity at rat TRPV1 expressed in HEK293 cells assessed as effect on capsaicin-induced inward current at 10 uM by whole-cell patch clamp method (reference value: -7 +/- 2.6 pA/pF). Summed up:
as §1

Experiment [12] shares this target. The experiment can be described thus: Partial antagonist activity at rat TRPV1 expressed in HEK293 cells assessed as inhibition of capsaicin-induced inward current at -60 mV holding potential pretreated for 180 secs prior to capsaicin addition in presence of extracellular calcium by whole-cell patch-clamp method. The method, boiled down:
as §1

Experiment [13] shares this target. The experiment can be described thus: Partial antagonist activity at rat TRPV1 expressed in HEK293 cells assessed as desensitization of capsaicin-induced inward current at 10 uM and -60 mV holding potential pretreated for 60 secs prior to capsaicin-challenge in absence of calcium by whole-cell patch-clamp method. Summed up:
(§2)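 Whole-cell clamp at −60 mV was done on rat TRPV1-transfected HEK293 cells (1 day) using a calcium-free bath (5 mM EGTA, no CaCl2, pH 7.4) at ~25 °C. Capsaicin-evoked peak current was measured.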

Experiment [14] shares this target. The experiment can be described thus: Partial antagonist activity at rat TRPV1 expressed in HEK293 cells assessed as effect on capsaicin current density at 10 uM at -60 mV holding potential in absence of extracellular calcium by whole-cell patch-clamp method (reference value: -2407.7 +/- 850.6 pA). The method, boiled down:
as §2

For experiment [15] the target is unchanged. The experiment can be described thus: Partial antagonist activity at rat TRPV1 expressed in HEK293 cells assessed as effect on capsaicin current density at 0.1 uM pretreated for 180 sec followed by capsaicin addition at -60 mV holding potential in presence of extracellular calcium by whole-cell patch-clamp method (reference value: -327.4 +/- 52.3 pA/pF). The method, boiled down: as §1

The target is the same in experiment [16]. The experiment can be described thus: Partial antagonist activity at rat TRPV1 expressed in HEK293 cells assessed as effect on capsaicin current density at 0.5 uM pretreated for 180 sec followed by capsaicin addition at -60 mV holding potential in presence of extracellular calcium by whole-cell patch-clamp method (reference value: -327.4 +/- 52.3 pA/pF). Summed up: as §1

The target is the same in experiment [17]. The experiment can be described thus: Partial antagonist activity at rat TRPV1 expressed in HEK293 cells assessed as effect on capsaicin current density at 1 uM pretreated for 180 sec followed by capsaicin addition at -60 mV holding potential in presence of extracellular calcium by whole-cell patch-clamp method (reference value: -327.4 +/- 52.3 pA/pF). Summed up: as §1

The target is the same in experiment [18]. The experiment can be described thus: Partial antagonist activity at rat TRPV1 expressed in HEK293 cells assessed as effect on capsaicin current density at 10 uM pretreated for 180 sec followed by capsaicin addition at -60 mV holding potential in presence of extracellular calcium by whole-cell patch-clamp method (reference value: -327.4 +/- 52.3 pA/pF). The method, boiled down:
as §1

For experiment [19] the target is unchanged. The experiment can be described thus: Partial antagonist activity at rat TRPV1 expressed in HEK293 cells assessed as inhibition of proton-induced channel current at 1 or 50 uM and -60 mV holding potential pretreated for 60 secs prior to proton-challenge by whole-cell patch clamp method (reference value: 185.1 +/- 38.6 pA/pF). Summed up: (§3)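 Proton-activated currents were recorded in rat TRPV1-expressing HEK293 cells held at −60 mV in whole-cell mode, with bath buffered to pH 6 with 10 mM MES, at ~25 °C. Peak current amplitude was the read-out.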

The target is the same in experiment [20]. The experiment can be described thus: Partial antagonist activity at rat TRPV1 expressed in HEK293 cells assessed as effect on proton-induced channel current at 1 uM and -60 mV holding potential co-treated with proton by whole-cell patch clamp method. Summed up:
as §3

Transient receptor potential cation channel subfamily V member 1 (Rattus norvegicus), sequence (O35433 whole entry): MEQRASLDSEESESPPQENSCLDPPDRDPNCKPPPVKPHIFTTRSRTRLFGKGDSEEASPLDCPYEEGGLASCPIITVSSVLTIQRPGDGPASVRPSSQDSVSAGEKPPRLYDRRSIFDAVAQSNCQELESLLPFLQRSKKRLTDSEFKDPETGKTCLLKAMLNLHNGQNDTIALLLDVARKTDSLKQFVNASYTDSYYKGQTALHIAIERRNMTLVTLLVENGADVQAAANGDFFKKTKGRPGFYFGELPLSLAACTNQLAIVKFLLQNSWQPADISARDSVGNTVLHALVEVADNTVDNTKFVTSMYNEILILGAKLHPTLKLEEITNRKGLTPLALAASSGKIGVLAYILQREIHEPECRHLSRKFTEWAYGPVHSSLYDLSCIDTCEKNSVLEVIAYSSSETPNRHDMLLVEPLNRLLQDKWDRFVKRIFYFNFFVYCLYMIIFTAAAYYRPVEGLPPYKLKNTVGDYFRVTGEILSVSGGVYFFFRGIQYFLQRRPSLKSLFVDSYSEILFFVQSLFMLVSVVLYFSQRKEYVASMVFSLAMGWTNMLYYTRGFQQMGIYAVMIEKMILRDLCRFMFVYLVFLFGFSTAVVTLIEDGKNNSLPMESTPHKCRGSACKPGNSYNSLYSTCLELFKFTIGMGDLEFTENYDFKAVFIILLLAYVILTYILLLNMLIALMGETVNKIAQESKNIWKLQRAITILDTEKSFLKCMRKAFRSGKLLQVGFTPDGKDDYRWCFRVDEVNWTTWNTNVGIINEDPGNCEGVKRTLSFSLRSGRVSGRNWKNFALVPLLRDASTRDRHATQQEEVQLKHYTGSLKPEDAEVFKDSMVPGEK

As for `CN1c2ccccc2C(=O)N2CCc3c([nH]c4ccccc34)C21` (stereo not given), the Activity is -260 pA/pF in experiment [1]; -195 pA/pF in experiment [2]; -75 pA/pF in [3]; -81.7 pA/pF in experiment [4]; -439 pA/pF in [5]; -393 pA/pF in [6]. The Activity in [7] was -256 pA/pF; in [8] it was -237 pA/pF; in experiment [9], -160 pA/pF; in [10] it was -172 pA/pF; in experiment [11] it was -165 pA/pF; in [14], -2400 pA/pF. Besides, the Activity was -243 pA/pF in experiment [15]; -143 pA/pF in experiment [16]; -132 pA/pF in [17]; -60.3 pA/pF in [18]; -49.1 pA/pF in [19]; -158 pA/pF in experiment [20]. For the same compound, in experiment [12], the inhibition entry was “Dose-dependent effect”. In addition, the outcome in [13] was Active.
